Results taken from ChEMBL document CHEMBL5260840 (J Med Chem, 2019).
Values belong to the molecule of their own block, whether it stands above or below them. Activity calls are given as the source filed them. No cut-off for these calls is given here.

Columns and labels:
[1] = system: A204; experiment: Antiproliferative activity against human A204 cells assessed as inhibition of cell growth incubated for 7 days by CellTiterGlo assay; format: functional, cell-based; conditions: A204, 168 h
[2] = target: T1, Protein cereblon/Bromodomain-containing protein 9 (Homo sapiens) (UniProt Q9H8M2+Q96SW2); experiment: PROTAC activity at CRBN/BRD9 in human HeLa cells assessed as remaining BRD9 protein level at 1 uM incubated for 4 hrs by Western blot analysis relative to control; format: cell-based
T1 sequence (Q96SW2 whole entry, looked up): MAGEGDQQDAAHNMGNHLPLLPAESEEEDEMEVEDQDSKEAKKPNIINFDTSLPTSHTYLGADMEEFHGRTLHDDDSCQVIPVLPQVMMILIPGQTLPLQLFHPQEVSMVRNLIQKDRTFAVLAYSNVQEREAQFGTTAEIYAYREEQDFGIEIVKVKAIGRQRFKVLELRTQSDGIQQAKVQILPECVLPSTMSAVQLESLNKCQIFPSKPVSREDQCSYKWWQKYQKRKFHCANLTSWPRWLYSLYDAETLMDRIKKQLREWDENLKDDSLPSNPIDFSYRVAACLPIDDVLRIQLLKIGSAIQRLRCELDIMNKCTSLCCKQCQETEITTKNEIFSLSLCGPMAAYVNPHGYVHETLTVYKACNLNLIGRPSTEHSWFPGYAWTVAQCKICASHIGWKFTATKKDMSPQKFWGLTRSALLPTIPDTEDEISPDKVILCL
T1 sequence (Q9H8M2 whole entry, looked up): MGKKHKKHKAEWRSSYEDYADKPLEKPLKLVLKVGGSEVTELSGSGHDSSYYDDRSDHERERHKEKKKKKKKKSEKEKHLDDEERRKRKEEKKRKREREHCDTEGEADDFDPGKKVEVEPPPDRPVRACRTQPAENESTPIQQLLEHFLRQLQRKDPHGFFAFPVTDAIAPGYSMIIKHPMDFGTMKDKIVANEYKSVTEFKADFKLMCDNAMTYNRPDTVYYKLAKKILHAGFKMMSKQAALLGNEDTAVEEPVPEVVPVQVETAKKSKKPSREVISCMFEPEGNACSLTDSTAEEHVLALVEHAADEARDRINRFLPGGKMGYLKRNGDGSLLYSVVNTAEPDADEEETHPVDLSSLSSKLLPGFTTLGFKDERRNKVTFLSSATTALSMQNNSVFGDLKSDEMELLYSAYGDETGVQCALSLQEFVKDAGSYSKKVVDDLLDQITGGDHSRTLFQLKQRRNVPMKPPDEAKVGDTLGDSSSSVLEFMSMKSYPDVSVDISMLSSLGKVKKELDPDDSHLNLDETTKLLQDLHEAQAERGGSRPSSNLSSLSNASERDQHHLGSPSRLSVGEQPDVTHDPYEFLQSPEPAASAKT
In short: (§1)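 Cells given 1 µM compound before harvest: HeLa 4 h, RI-1 2 h and 8 h. BRD9, BRD7 and β-actin detected by Western blot; band intensities quantified.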

[3] = target: T1, Protein cereblon/Bromodomain-containing protein 9 (Homo sapiens); experiment: PROTAC activity at CRBN/BRD9 in human HeLa cells assessed as remaining BRD9 protein level at 1 uM incubated for 16 hrs by Western blot analysis relative to control; format: cell-based
In short: (§2)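 HeLa cells given 1 µM compound for 16 h before harvest. BRD9, BRD7 and β-actin detected by Western blot; band intensities quantified.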

[4] = target: T2, Protein cereblon/Bromodomain-containing protein 7 (Homo sapiens) (UniProt Q9NPI1+Q96SW2); experiment: PROTAC activity at CRBN/BRD7 in human HeLa cells assessed as remaining BRD7 protein level at 1 uM incubated for 4 hrs by Western blot analysis relative to control; format: cell-based; in short: as §1
T2 sequence (Q96SW2 whole entry, looked up): as the sequence (Q96SW2 whole entry, looked up) above
T2 sequence (Q9NPI1 whole entry, looked up): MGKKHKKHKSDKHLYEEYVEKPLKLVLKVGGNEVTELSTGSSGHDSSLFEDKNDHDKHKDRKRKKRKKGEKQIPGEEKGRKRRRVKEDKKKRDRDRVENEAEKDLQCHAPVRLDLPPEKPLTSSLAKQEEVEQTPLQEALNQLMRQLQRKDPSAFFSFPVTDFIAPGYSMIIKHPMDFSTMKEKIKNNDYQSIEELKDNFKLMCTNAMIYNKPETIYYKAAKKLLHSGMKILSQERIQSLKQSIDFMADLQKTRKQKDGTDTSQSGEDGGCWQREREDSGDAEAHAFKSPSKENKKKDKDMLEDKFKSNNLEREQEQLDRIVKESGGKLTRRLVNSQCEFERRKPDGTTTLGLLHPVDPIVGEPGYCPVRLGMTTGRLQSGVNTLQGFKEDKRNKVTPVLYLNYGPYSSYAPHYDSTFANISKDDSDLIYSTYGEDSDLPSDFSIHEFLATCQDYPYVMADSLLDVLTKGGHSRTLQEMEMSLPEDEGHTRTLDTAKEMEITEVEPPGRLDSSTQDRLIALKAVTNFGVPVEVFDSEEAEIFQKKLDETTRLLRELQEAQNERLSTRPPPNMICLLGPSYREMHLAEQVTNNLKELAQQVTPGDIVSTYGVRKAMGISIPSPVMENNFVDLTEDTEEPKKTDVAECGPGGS

[5] = target: T2, Protein cereblon/Bromodomain-containing protein 7 (Homo sapiens); experiment: PROTAC activity at CRBN/BRD7 in human HeLa cells assessed as remaining BRD7 protein level at 1 uM incubated for 16 hrs by Western blot analysis relative to control; format: cell-based; in short: as §2
[6] = target: T1, Protein cereblon/Bromodomain-containing protein 9 (Homo sapiens); experiment: PROTAC activity at CRBN/BRD9 in human Ri-1 cells assessed as remaining BRD9 protein level at 1 uM incubated for 2 hrs by Western blot analysis relative to control; format: cell-based; in short: as §1
[7] = target: T2, Protein cereblon/Bromodomain-containing protein 7 (Homo sapiens); experiment: PROTAC activity at CRBN/BRD7 in human Ri-1 cells assessed as remaining BRD7 protein level at 1 uM incubated for 2 hrs by Western blot analysis relative to control; format: cell-based; in short: as §1
[8] = target: T1, Protein cereblon/Bromodomain-containing protein 9 (Homo sapiens); experiment: PROTAC activity at CRBN/BRD9 in human Ri-1 cells assessed as remaining BRD9 protein level at 1 uM incubated for 8 hrs by Western blot analysis relative to control; format: cell-based; in short: as §1
[9] = target: T2, Protein cereblon/Bromodomain-containing protein 7 (Homo sapiens); experiment: PROTAC activity at CRBN/BRD7 in human Ri-1 cells assessed as remaining BRD7 protein level at 1 uM incubated for 8 hrs by Western blot analysis relative to control; format: cell-based; in short: as §1
[10] = target: T3, von Hippel-Lindau disease tumor suppressor/Bromodomain-containing protein 9 (Homo sapiens) (UniProt Q9H8M2+P40337); experiment: PROTAC activity at VHL/BRD9 in human HeLa cells assessed as remaining BRD9 protein level at 1 uM incubated for 16 hrs by Western blot analysis relative to control; format: cell-based
T3 sequence (P40337 whole entry, looked up): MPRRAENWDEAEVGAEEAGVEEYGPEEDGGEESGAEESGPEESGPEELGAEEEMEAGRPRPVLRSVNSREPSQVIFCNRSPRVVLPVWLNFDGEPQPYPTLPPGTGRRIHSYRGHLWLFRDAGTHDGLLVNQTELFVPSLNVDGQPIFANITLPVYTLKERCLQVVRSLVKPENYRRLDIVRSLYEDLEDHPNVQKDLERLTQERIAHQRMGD
T3 sequence (Q9H8M2 whole entry, looked up): as the sequence (Q9H8M2 whole entry, looked up) above
In short: (§3)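 HeLa cells treated with compound for the stated time before harvest; BRD9, BRD7 and β-actin detected by Western blot with β-actin loading control; band intensities quantified.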

[11] = target: T4, von Hippel-Lindau disease tumor suppressor/Bromodomain-containing protein 7 (Homo sapiens) (UniProt Q9NPI1+P40337); experiment: PROTAC activity at VHL/BRD7 in human HeLa cells assessed as remaining BRD7 protein level at 1 uM incubated for 4 hrs by Western blot analysis relative to control; format: cell-based
T4 sequence (P40337 whole entry, looked up): as the sequence (P40337 whole entry, looked up) above
T4 sequence (Q9NPI1 whole entry, looked up): as the sequence (Q9NPI1 whole entry, looked up) above

[12] = target: T4, von Hippel-Lindau disease tumor suppressor/Bromodomain-containing protein 7 (Homo sapiens); experiment: PROTAC activity at VHL/BRD7 in human HeLa cells assessed as remaining BRD7 protein level at 1 uM incubated for 16 hrs by Western blot analysis relative to control; format: cell-based
[13] = target: T3, von Hippel-Lindau disease tumor suppressor/Bromodomain-containing protein 9 (Homo sapiens); experiment: PROTAC activity at VHL/BRD9 in human HeLa cells assessed as protein degradation at 1 uM incubated for 4 hrs by Western blot analysis relative to control; format: cell-based; in short: as §3
[14] = target: T3, von Hippel-Lindau disease tumor suppressor/Bromodomain-containing protein 9 (Homo sapiens); experiment: PROTAC activity at VHL/BRD9 in human HeLa cells assessed as maximal protein degradation at 10 uM incubated for 4 hrs by Western blot analysis relative to control; format: cell-based; in short: as §3
[15] = target: T3, von Hippel-Lindau disease tumor suppressor/Bromodomain-containing protein 9 (Homo sapiens); experiment: PROTAC activity at VHL/BRD9 in human HeLa cells assessed as apparent half-life of BRD9 at 1 uM; format: cell-based
[16] = target: T3, von Hippel-Lindau disease tumor suppressor/Bromodomain-containing protein 9 (Homo sapiens); experiment: PROTAC activity at VHL/BRD9 in human HeLa cells assessed as BRD9 protein degradation at 1 uM incubated for 4 hrs by Western blot analysis relative to control; format: cell-based; in short: as §3
[17] = target: T3, von Hippel-Lindau disease tumor suppressor/Bromodomain-containing protein 9 (Homo sapiens); experiment: PROTAC activity at VHL/BRD9 in human HeLa cells assessed as BRD9 protein degradation at 1 uM incubated for 8 hrs by Western blot analysis; format: cell-based; in short: as §3
[18] = target: T3, von Hippel-Lindau disease tumor suppressor/Bromodomain-containing protein 9 (Homo sapiens); experiment: PROTAC activity at VHL/BRD9 in human Ri-1 cells assessed as remaining BRD9 protein level at 1 uM incubated for 2 hrs by Western blot analysis relative to control; format: cell-based
In short: (§4)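 Ri-1 cells exposed to compound for the stated time before harvest; BRD9, BRD7 and β-actin measured by Western blot, band intensities quantified and set against DMSO-treated control.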

[19] = target: T4, von Hippel-Lindau disease tumor suppressor/Bromodomain-containing protein 7 (Homo sapiens); experiment: PROTAC activity at VHL/BRD7 in human Ri-1 cells assessed as remaining BRD7 protein level at 1 uM incubated for 2 hrs by Western blot analysis relative to control; format: cell-based
[20] = target: T3, von Hippel-Lindau disease tumor suppressor/Bromodomain-containing protein 9 (Homo sapiens); experiment: PROTAC activity at VHL/BRD9 in human Ri-1 cells assessed as remaining BRD9 protein level at 1 uM incubated for 8 hrs by Western blot analysis relative to control; format: cell-based; in short: as §4
[21] = target: T4, von Hippel-Lindau disease tumor suppressor/Bromodomain-containing protein 7 (Homo sapiens); experiment: PROTAC activity at VHL/BRD7 in human Ri-1 cells assessed as remaining BRD7 protein level at 1 uM incubated for 8 hrs by Western blot analysis relative to control; format: cell-based
[22] = target: T5, Von Hippel-Lindau disease tumor suppressor/Elongin B/Elongin C (Homo sapiens) (UniProt P40337+Q15370+Q15369); experiment: Co-operative binding affinity to 6His-tagged human VHL/ElonginC/ElonginB expressed in Escherichia coli BL21 (DE3) cells assessed as total gibb's free energy change in the presence of BRD9-BD as complex with compound by ITC analysis
T5 sequence (P40337 whole entry, looked up): as the sequence (P40337 whole entry, looked up) above
T5 sequence (Q15369 whole entry, looked up): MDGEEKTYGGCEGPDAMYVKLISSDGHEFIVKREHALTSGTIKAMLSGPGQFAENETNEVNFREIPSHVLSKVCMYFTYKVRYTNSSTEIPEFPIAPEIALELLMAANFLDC
T5 sequence (Q15370 whole entry, looked up): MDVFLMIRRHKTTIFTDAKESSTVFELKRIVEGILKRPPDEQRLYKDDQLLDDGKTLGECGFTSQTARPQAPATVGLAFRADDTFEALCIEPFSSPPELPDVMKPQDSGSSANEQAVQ

[23] = target: T5, Von Hippel-Lindau disease tumor suppressor/Elongin B/Elongin C (Homo sapiens); experiment: Co-operative binding affinity to 6His-tagged human VHL/ElonginC/ElonginB expressed in Escherichia coli BL21 (DE3) cells assessed as maximal intensity in the presence of BRD9-BD as complex with compound incubated for 1 hrs by AlphaLISA proximity assay
[24] = target: Bromodomain-containing protein 4 (Homo sapiens) (UniProt O60885)

- Activity [2]: 6%
- Activity [3]: 7%
- Activity [4]: 81%
- Activity [5]: 97%
- Activity [6]: 5%
- Activity [7]: 158%
- Activity [8]: 2%
- Activity [9]: 225%
Structure (SMILES): COc1cc(-c2cn(C)c(=O)c3cnccc23)cc(OC)c1CN1CCN(CCOCCOCC(=O)NCCNc2cccc3c2C(=O)N(C2CCC(=O)NC2=O)C3=O)CC1 (centres undefined)
- IC50 [1]: 305 nM

- Activity [10]: 36%
- Activity [11]: 7%
- Activity [12]: 90%
- Activity [13]: 60%
- Emax [14]: 80%
- T1/2 [15]: 3.47 h
- Activity [16]: > 50%
- Activity [17]: Active
- Activity [18]: 68%
- Activity [19]: 127%
- Activity [20]: 100%
- Activity [21]: 145%
- deltaG [22]: -20.7 kcal/mol
- Activity [23]: 1.56 10^6No_unit
Structure (SMILES): COc1cc(-c2cn(C)c(=O)c3cnccc23)cc(OC)c1CN1CCN(CCOCCOCCOc2cc(-c3scnc3C)ccc2CNC(=O)[C@@H]2C[C@@H](O)CN2C(=O)[C@@H](NC(=O)C2(F)CC2)C(C)(C)C)CC1

Structure (SMILES): Cc1ncsc1-c1ccc(CNC(=O)[C@@H]2C[C@@H](O)CN2C(=O)[C@@H](NC(=O)COCCOCCOCCNC(=O)C[C@@H]2N=C(c3ccc(Cl)cc3)c3c(sc(C)c3C)-n3c(C)nnc32)C(C)(C)C)cc1
- deltaG [24]: -22.2 kcal/mol
